IEC-6 tox – IEC-6 cytotoxicity, counter-screen for KLF5 inhibitors; hit rate 0.78% among 290,000; luminescence viability; inhibition, % at 5 µM;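 note: 0% = plate median of test compound wells and 100% = cytotoxic reference compound wells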
Ba/F3 V617F tox – lowers viability of Ba/F3 cells expressing EpoR and JAK2V617F; inhibition, % at 5.6 µM; AID 1446; hit rate 1.1% among 220,000; ATP luminescence;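 active = inhibition above the campaign mean plus 3 SD over all tested compounds, cut at about 24% in these data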;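 note: cytokine-independent growth of Ba/F3 cells driven by EpoR plus mutant JAK2; 0% = DMSO-treated cells and 100% = JAK inhibitor I control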
bCat nuc transl – alters nuclear translocation of beta-catenin in HeLa cells. immunofluorescence imaging. nuclear translocation activity, % at 5 µM. hit rate 0.3% among 190,000. AID 1665;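 active = nuclear translocation activity above 50% at 5 µM, with a well cell count of 50 or more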;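 note: per-cell ratio of nuclear to cytoplasmic median beta-catenin stain intensity; plate controls were DMSO negative control for no effect and GSK-3 inhibitor IX positive control for full effect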
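Technique: fluorescence imaging of beta-catenin antibody stain plus DAPI / Material: human HeLa cell line / Incubation: compound treatment 24 h, 37°C, 5% CO2 / Read-out basis: % activation of per-cell nuclear versus cytoplasmic median beta-catenin signal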
BaF3 parental – reduces parental Ba/F3 cell viability, JAK2V617F counter-screen | hit rate 1.1% among 220,000 | inhibition, % at 5.6 µM | CellTiter-Glo ATP luminescence;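 active = inhibition above a per-campaign cutoff, the mean inhibition of all tested compounds plus 3 SD, cut at about 27% in these data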;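 note: 0% = DMSO wells and 100% = JAK Inhibitor I control wells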
MT stabilize HCS – microtubule stabilization, imaging screen; HeLa tubulin immunostaining HCS, 24 h; share of cells brighter than vehicle mean+2SD; % tubulin-high responders, % at 10 µM; hit rate 0.83% among 200,000;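 active = plate Z-score above 3 for both tubulin-high and condensed-nucleus cell shares, with cell loss under 80%, at 10 µM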;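 note: anti alpha tubulin signal scored within the nucleus-defined area of each cell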
APP 5UTR inh – APP translation inhibition; SH-SY5Y APP 5'UTR-luciferase reporter, luminescence; inhibition, % at 2 µM; hit rate 0.82% among 190,000; AID 1285;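 active = inhibition above a set limit, derived from the sample mean plus 3 SD, cut at about 45% in these data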
IEC-6 tox confirm – confirmation of cytotoxic compounds in rat IEC-6 intestinal epithelial cells | shares compounds with IEC-6 tox | IEC-6 rat intestinal epithelial viability, luminescence | inhibition, % at 5 µM | hit rate 63% among 1,900 | AID 1907;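 note: 0% = vehicle and 100% = reference cytotoxic drug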
* marks the source's active call; other numbers are inactive results; . = not tested or not shown. Compounds with a hit are over-represented: about 2.2% of the library has one in this group of screens. Cut-off read from the data, not from the text of the source, unless noted: active = inhibition above about 22%; inactive = the rest.

SMILES	IEC-6 tox	Ba/F3 V617F tox	bCat nuc transl	BaF3 parental	MT stabilize HCS	APP 5UTR inh	IEC-6 tox confirm
COc1ccc(CCNCc2c(OC)ccc3ccccc23)cc1OC	25.6*	.	.	.	.	.	4.2
O=C1C(Cl)=C(NCCN2CCOCC2)C(=O)c2ccccc21	32.8*	.	.	.	.	.	19.2
COCCCNC(=O)c1ccc(OC)c(OC2CCN(C(C)C)CC2)c1	2.7	.	.	.	.	.	.
O=c1nccc(N/N=C/c2ccccc2O)[nH]1	96.1*	.	.	.	.	.	16.2
CN(C)/C=C/C(=O)c1ccn(S(=O)(=O)c2ccccc2)c1	0.8	.	.	.	.	.	.
O=Nc1[nH]c(=O)c(/C=C(\O)c2ccccc2)nc1NO	-1.2	.	.	.	.	.	.
O=C(Nc1ccccc1C(=O)O)c1ccc(NC(=O)C2CCCCC2)cc1	3.9	.	.	.	.	.	.
COc1ccc2cc(CCNC(=O)c3ccc(S(=O)(=O)N4CCCC4)cc3)c(=O)[nH]c2c1	2.2	.	.	.	.	.	.
CCN(c1ccccc1)S(=O)(=O)c1ccc(Oc2ccc(-n3ccnc3)cc2)nc1	30.3*	11.2	.	20.2	37.9	2.2	29.1*
CC(C)c1cc(C(=O)OCC(=O)N2CCN(C(=O)c3ccco3)CC2)c(O)c(C(C)C)c1	6.6	.	.	.	.	.	.
O=C(O)CCCC(=O)Nc1ccc(C(=O)NCc2cccnc2)cc1	-2.5	-0.9	.	3.7	2.3	-29.2	.
CN1CCN(C(=O)C2CCC(=O)N(CCc3cccc(F)c3)C2)CC1 (centres undefined)	2.8	.	.	.	.	.	.
COc1ccc(F)cc1CSc1nnnn1-c1ccc(O)cc1	-0.6	.	.	.	.	.	.
NC1=NC2(CCCC2)n2c(nc3ccccc32)N1	6.5	4.1	-3.0	-7.2	2.5	3.9	.
Cc1ccc2c(c1)cc1c(=O)n(CC(=O)NCCN3CCCC3)nc(C)n12	-5.0	.	.	.	.	.	.
COc1ccc(NC(=O)Cc2ccc(-c3ccccc3)cc2)cn1	40.1*	3.6	96.5*	14.4	25.6*	17.9	21.8
CCn1c(CCNC(=O)c2cccs2)nnc1SCC(=O)NC1CCCCC1	25.1*	5.8	.	2.0	4.5	-27.2	4.8
COc1ccc(C(=O)C(CCCCC(CN(C)C)C(=O)c2ccc(OC)cc2)CN(C)C)cc1 (centres undefined)	5.2	1.7	-1.0	8.4	2.4	-20.7	.
CC(=O)N(C1=C(Cl)C(=O)c2ccccc2C1=O)C1CCCCC1	25.1*	1.5	2.9	-4.9	.	.	8.5
Cc1ccc(C(=O)Nc2ccn(Cc3ccc(F)cc3)n2)o1	74.4*	23.2	0.5	2.0	6.2	-5.7	8.7
COc1ccc2nc(N(Cc3ccccc3)C(=O)CCNC(C)=O)sc2c1	6.1	.	.	.	.	.	.
COc1cc(/C=C(\C#N)c2ccccn2)cc(OC)c1O	0.0	5.7	2.6	-1.3	.	.	.
COc1cc2ncnc(NCc3ccc(F)cc3)c2cc1OC	25.4*	.	.	.	.	.	32.0*
CCn1ncc(C2=NOC(C(=O)NCc3ccccc3)C2)c1C (centres undefined)	66.0*	80.4*	64.4*	77.6*	31.1*	71.7*	57.2*
Cc1ccc(-n2c(Cl)c(Cl)nc(Cl)c2=O)cc1	41.1*	96.3*	0.5	57.8*	3.0	96.8*	40.4*
SMILES	IEC-6 tox	Ba/F3 V617F tox	bCat nuc transl	BaF3 parental	MT stabilize HCS	APP 5UTR inh	IEC-6 tox confirm
COc1ccccc1C(=O)Nc1nnc(SCC(=O)NC2CCCC2)s1	11.3	.	.	.	.	.	.
COc1cc(NS(=O)(=O)c2ccc(C)cc2)c2ncccc2c1	79.3*	0.6	4.2	6.6	10.5	21.6	74.3*
COC(=O)c1sc(NC(=O)c2ccc([N+](=O)[O-])o2)c(C#N)c1C	22.1*	0.6	4.0	2.4	.	.	26.4*
COc1ccc(/C=N/NC(=O)CCn2cnc(-c3ccccc3)c2-c2ccccc2)cc1OC	70.7*	58.3*	45.5	63.1*	22.0*	79.7*	45.9*
CSc1nc2cc(Oc3cccc(Cl)c3Cl)c(Cl)cc2[nH]1	7.5	4.3	5.3	-3.5	.	.	.
COc1ccc(Nc2nc(N)c(C(=O)c3ccc(F)cc3)s2)cc1	74.0*	.	.	.	.	.	56.9*
COc1ccc(C2NC(=O)c3ccccc3O2)cc1 (centres undefined)	-9.8	.	.	.	.	.	.
O=C(NNc1ncc(C(F)(F)F)cc1Cl)c1c(Cl)cccc1Cl	46.1*	83.1*	.	83.4*	21.3*	15.0	31.6*
COC(=O)c1ccc(Nc2cc(C)nc3ccccc23)cc1	23.4*	5.8	78.7*	0.2	.	.	27.1*
